Experiment [1] can be described thus: reduced viability of SK-BR-3 breast cancer cells – cell-based, 24 h, human, pilot screen (AID 572;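 active = viability at or below 10% of carrier control in both of two separate runs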;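 also: compound exposure lasted between 18 and 24 h rather than exactly 24 h; 100% = carrier-treated control wells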). As to conditions: SK-BR-3 viability, CellTiter-Glo luminescence, at 10 µM, stronger effect = lower value. On the technique in general: ATP-based viability assays read luminescence as a measure of living cells.
Experiment [2] is described as follows: HUVEC growth inhibition – cell-based, human, primary screen (AID 575;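 active = viability at or below 30% in both replicate assays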;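 also: 100% = median of untreated cell wells with 0.1% DMSO on each plate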). As to conditions: HUVEC proliferation, CellTiter-Glo luminescence, 72 h; at 10 µM; stronger effect = lower value. In a few lines: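 Test system – primary HUVEC, no more than 12 passages · Dosing – one dose, 10 µM final, 0.1% DMSO · Times – 72 h treatment at 37 °C · Measured by – ATP-based CellTiter-Glo luminescent read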

Experiment [3] in a line: H69AR cell proliferation blockers – human, duplicate replicates, primary screen (AID 580).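 Also: 100% = mean luminescence of untreated wells and 0% = no signal.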 As to conditions: H69AR lung tumor cells viability, ATP luminescence, 72 h; at 10 µM; stronger effect = lower value.
Experiment [4] can be described thus: MRP1 drug-resistance reversers in H69AR cells – cell-based, doxorubicin co-treatment, pilot screen (AID 601;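 active = viability loss from added drug above about 55%, and viability with drug at most 40%, in both replicates, limit read from the data, passing the limit was not always enough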). Conditions: CellTiter-Glo, 72 h, at 10 µM; for differential viability (reversal): stronger effect = higher value.
The nature of experiment [5]: yeast transport mutant growth inhibition pilot in 384-well plates, post-Golgi transport modulator project (AID 636; in the data active = inhibition above about 31%). Conditions: absorbance 615 nm, about 18 h, stronger effect = higher value.
The nature of experiment [6]: growth suppression of yeast trafficking mutant, preliminary HTS, modulators of trafficking downstream of Golgi apparatus project, 1536-format plate, OD 615 nm (AID 637; in the data active = inhibition above about 30%). As to conditions: yeast transport mutant growth, absorbance 615 nm, 18 h; stronger effect = higher value.
Setting [7] is: H69AR cells + 2 uM doxorubicin, measured here: viability with 2 uM doxorubicin, stronger effect = lower value.
Setting [8] is: H69AR cells, compound alone cytotoxicity.

We go through 19 compounds from PubChem BioAssay.

Activity calls are given as the source filed them.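 The calls were made as follows, unless noted: active = viability at or under a set limit in both replicates, limit being median viability minus 3 SD (cut at about 48% in these data, passing the limit was not always enough); inconclusive = at or under the limit in just one replicate; inactive = at or above the limit in both replicates.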

Take `CSC1=C(C#N)C(C)CC(=O)N1` (configuration not stated): the viability in experiment [1] is 91% (inactive); in experiment [2], 107% (inactive); in experiment [3] it was 115% (inactive); in experiment [4] (setting [7]) it was 105%; in experiment [4] (setting [8]), 115%. Besides, the differential viability (reversal) in experiment [4] (H69AR cells + 2 uM doxorubicin) was 9.97% (inactive). Besides, the inhibition in experiment [5] was -7.81% (inactive); in experiment [6] it was 2.18% (inactive).

As to `CCOc1ccccc1N1CC(O)=C(c2nc3ccccc3s2)C1=N`, the viability in experiment [1] was 97% (inactive); in experiment [2], 49.4% (inactive); in experiment [3], 14.5% (active); in experiment [4] (setting [7]), 60.2%; in experiment [4] (setting [8]), 14.5%. For the same compound, the differential viability (reversal) in experiment [4] (H69AR cells + 2 uM doxorubicin) was -45.7% (inactive). For the same compound, the inhibition was 1.47% (inactive) in experiment [5] and 2.36% (inactive) in experiment [6].

Regarding `Cc1nc(NC(=O)C23CCC(C)(C(=O)O2)C3(C)C)sc1C` (configuration not stated), the viability in experiment [1] was 133% (inactive); in experiment [2], 107% (inactive); in experiment [3], 99.2% (inactive); in experiment [4] (setting [7]), 85.4%; in experiment [4] (setting [8]) it was 99.2%. Moreover, the differential viability (reversal) in experiment [4] (H69AR cells + 2 uM doxorubicin) is 13.9% (inactive). The inhibition is -2.99% (inactive) in experiment [5] and 0.16% (inactive) in experiment [6].

Consider `CCOc1ccc(NC(=O)CC2NCCNC2=O)cc1` (configuration not stated), for which the viability in experiment [1] was 125% (inactive); in experiment [2], 108% (inactive); in experiment [3], 95.3% (inactive); in experiment [4] (setting [7]) it was 92.8%; in experiment [4] (setting [8]) it was 95.3%. The differential viability (reversal) in experiment [4] (H69AR cells + 2 uM doxorubicin) is 2.51% (inactive). Further, the inhibition was -5.95% (inactive) in experiment [5] and -2.36% (inactive) in experiment [6].

As to `c1ccc2c(SCc3cn4cccnc4n3)ncnc2c1`, the viability is 108% (inactive) in experiment [1]; 99.9% (inactive) in experiment [2]; 88.4% (inactive) in experiment [3]; 78% in experiment [4] (setting [7]); 88.4% in experiment [4] (setting [8]). Moreover, in experiment [4] (H69AR cells + 2 uM doxorubicin), the differential viability (reversal) is 10.4% (inactive). For the same compound, the inhibition in experiment [5] is -4.8% (inactive); in experiment [6] it was -3.82% (inactive).

Regarding `Cc1cc(NS(=O)(=O)c2ccc(N)cc2)no1`, the viability is 111% (inactive) in experiment [1]; 98.9% (inactive) in experiment [2]; 88.9% (inactive) in experiment [3]; 101% in experiment [4] (setting [7]); 88.9% in experiment [4] (setting [8]). In experiment [4] (H69AR cells + 2 uM doxorubicin), the differential viability (reversal) was -12.6% (inactive). Also, the inhibition is 1.56% (inactive) in experiment [5] and -3.5% (inactive) in experiment [6].

In the case of `CCOC(=O)N1CCN(C(=O)CN(Cc2ccccc2)S(=O)(=O)c2ccc(OC)c(C)c2)CC1`, the viability is 106% (inactive) in experiment [1]; 102% (inactive) in experiment [2]; 94.7% (inactive) in experiment [3]; 102% in experiment [4] (setting [7]); 94.7% in experiment [4] (setting [8]). For the same compound, in experiment [4] (H69AR cells + 2 uM doxorubicin), the differential viability (reversal) was -7.75% (inactive). Besides, the inhibition in experiment [5] was -0.13% (inactive); in experiment [6], -3.45% (inactive).

In the case of `COc1ccccc1N1CCN(C(=O)c2cc(-c3ccc(Cl)c(Cl)c3)on2)CC1`, the viability was 122% (inactive) in experiment [1]; 70.4% (inactive) in experiment [2]; 57.9% (inactive) in experiment [3]; 64.5% in experiment [4] (setting [7]); 57.9% in experiment [4] (setting [8]). Also, the differential viability (reversal) in experiment [4] (H69AR cells + 2 uM doxorubicin) was -6.66% (inactive). Moreover, the results for the inhibition in experiment [5] and in experiment [6] were -4.13% (inactive) and -1.82% (inactive), respectively.

Regarding `NC(CO)C(=O)NNCc1ccc(O)c(O)c1O` (configuration not stated), the viability in experiment [1] was 97% (inactive); in experiment [2], 82.9% (inactive); in experiment [3], 98.7% (inactive); in experiment [4] (setting [7]) it was 90.5%; in experiment [4] (setting [8]) it was 98.7%. Further, the differential viability (reversal) in experiment [4] (H69AR cells + 2 uM doxorubicin) is 8.12% (inactive). The inhibition in experiment [5] was -3.51% (inactive); in experiment [6], -2.67% (inactive).

`CCOc1ccc(NC(=O)C2CC(=O)N(CC)C(=Nc3ccc4c(c3)OCO4)S2)cc1` (configuration not stated): the viability in experiment [1] was 87% (inactive); in experiment [2], 109% (inactive); in experiment [3], 84% (inactive); in experiment [4] (setting [7]), 84.7%; in experiment [4] (setting [8]), 84%. Also, the differential viability (reversal) in experiment [4] (H69AR cells + 2 uM doxorubicin) is -0.76% (inactive). Also, the inhibition in experiment [5] was -2.84% (inactive); in experiment [6], -5.64% (inactive).

On to `Cc1cc(C)c(NC(=O)CSc2nnc(-c3ccncc3)n2Cc2ccco2)c(C)c1`, for which the viability in experiment [1] is 91% (inactive); in experiment [2] it was 109% (inactive); in experiment [3], 97.4% (inactive); in experiment [4] (setting [7]), 94.2%; in experiment [4] (setting [8]), 97.4%. Also, in experiment [4] (H69AR cells + 2 uM doxorubicin), the differential viability (reversal) is 3.25% (inactive). Besides, the inhibition in experiment [5] is -2.7% (inactive); in experiment [6] it was -4.73% (inactive).

Take `COCc1nnc(SCC(=O)NC(C)c2ccccc2)n1-c1ccccc1` (configuration not stated): the viability in experiment [1] was 84% (inactive); in experiment [2], 101% (inactive); in experiment [3] it was 100% (inactive); in experiment [4] (setting [7]), 105%; in experiment [4] (setting [8]), 100%. Also, the differential viability (reversal) in experiment [4] (H69AR cells + 2 uM doxorubicin) was -5.31% (inactive). Also, the inhibition in experiment [5] is -4.66% (inactive); in experiment [6], 1.27% (inactive).

Take `COc1cc(C)c(Br)cc1S(=O)(=O)N1CCOCC1`: the viability in experiment [1] is 84% (inactive); in experiment [2], 99.6% (inactive); in experiment [3], 100% (inactive); in experiment [4] (setting [7]), 86%; in experiment [4] (setting [8]) it was 100%. Moreover, in experiment [4] (H69AR cells + 2 uM doxorubicin), the differential viability (reversal) is 14.5% (inactive). For the same compound, the inhibition in experiment [5] is -5.48% (inactive); in experiment [6], -0.18% (inactive).

Regarding `Cc1cnc(C(=O)Nc2nnc(C(C)C)s2)cn1`, the viability in experiment [1] is 113% (inactive); in experiment [2] it was 113% (inactive); in experiment [3] it was 87.4% (inactive); in experiment [4] (setting [7]) it was 81.2%; in experiment [4] (setting [8]), 87.4%. The differential viability (reversal) in experiment [4] (H69AR cells + 2 uM doxorubicin) was 6.11% (inactive). Further, the figures for the inhibition in experiment [5] and in experiment [6] were -0.26% (inactive) and -1.97% (inactive), respectively.

For `O=C(CSCc1n[nH]c(=O)[nH]1)NCCOc1cccc(Oc2ccccc2)c1`, the viability in experiment [1] is 103% (inactive); in experiment [2] it was 102% (inactive); in experiment [3], 104% (inactive); in experiment [4] (setting [7]), 100%; in experiment [4] (setting [8]) it was 104%. In addition, the differential viability (reversal) in experiment [4] (H69AR cells + 2 uM doxorubicin) was 3.55% (inactive). In addition, the inhibition in experiment [5] was -1.2% (inactive); in experiment [6], 2.73% (inactive).

Regarding `CCCc1cc(=O)[nH]c(SCc2ccccc2)n1`, the viability in experiment [1] is 101% (inactive); in experiment [2], 106% (inactive); in experiment [3] it was 90.4% (inactive); in experiment [4] (setting [7]) it was 81.9%; in experiment [4] (setting [8]), 90.4%. For the same compound, the differential viability (reversal) in experiment [4] (H69AR cells + 2 uM doxorubicin) was 8.54% (inactive). The results for the inhibition in experiment [5] and in experiment [6] were 1.04% (inactive) and -2.46% (inactive), respectively.

Turning to `c1coc(-c2nnc(-c3cccs3)o2)c1`, the viability in experiment [1] was 106% (inactive); in experiment [2], 110% (inactive); in experiment [3] it was 102% (inactive); in experiment [4] (setting [7]), 87.9%; in experiment [4] (setting [8]) it was 102%. For the same compound, the differential viability (reversal) in experiment [4] (H69AR cells + 2 uM doxorubicin) was 14% (inactive). Besides, the inhibition in experiment [5] is -5.33% (inactive); in experiment [6], 0% (inactive).

In the case of `Cc1ccc2nc(-c3ccc(S(=O)(=O)N4CCOCC4)cc3)cn2c1`, the viability in experiment [1] was 138% (inactive); in experiment [2], 108% (inactive); in experiment [3], 105% (inactive); in experiment [4] (setting [7]), 98.5%; in experiment [4] (setting [8]) it was 105%. In addition, the differential viability (reversal) in experiment [4] (H69AR cells + 2 uM doxorubicin) was 6.21% (inactive). The inhibition in experiment [5] is -1.17% (inactive); in experiment [6], -1.48% (inactive).

Take `O=C(c1cccnc1)N1CCN(C(=O)c2ccccc2F)CC1`: the viability was 97% (inactive) in experiment [1]; 98.5% (inactive) in experiment [2]; 97.2% (inactive) in experiment [3]; 85.7% in experiment [4] (setting [7]); 97.2% in experiment [4] (setting [8]). Also, the differential viability (reversal) in experiment [4] (H69AR cells + 2 uM doxorubicin) is 11.5% (inactive). Besides, the inhibition in experiment [5] was -4% (inactive); in experiment [6] it was -5.09% (inactive).

As usually defined, the viability is a read-out of living cells in per cent, often relative to untreated cells. As a reminder, the inhibition is the drop in the measured response relative to a control, in per cent.
